Data as given in ChEMBL document CHEMBL4145447, “4-arylamidobenzyl substituted 5-bromomethylene-2(5H)-furanones for chronic bacterial infection” (Eur J Med Chem, 2018).
Active and inactive are the calls of the source. The rule behind the calls is not given here.

Molecular target: T1, Anthranilate--CoA ligase (Pseudomonas aeruginosa (strain ATCC 15692 / DSM 22644 / CIP 104116 /JCM 14847 / LMG 12228 / 1C / PRS 101 / PAO1)) (UniProt Q9I4X3)
T1 sequence (whole entry): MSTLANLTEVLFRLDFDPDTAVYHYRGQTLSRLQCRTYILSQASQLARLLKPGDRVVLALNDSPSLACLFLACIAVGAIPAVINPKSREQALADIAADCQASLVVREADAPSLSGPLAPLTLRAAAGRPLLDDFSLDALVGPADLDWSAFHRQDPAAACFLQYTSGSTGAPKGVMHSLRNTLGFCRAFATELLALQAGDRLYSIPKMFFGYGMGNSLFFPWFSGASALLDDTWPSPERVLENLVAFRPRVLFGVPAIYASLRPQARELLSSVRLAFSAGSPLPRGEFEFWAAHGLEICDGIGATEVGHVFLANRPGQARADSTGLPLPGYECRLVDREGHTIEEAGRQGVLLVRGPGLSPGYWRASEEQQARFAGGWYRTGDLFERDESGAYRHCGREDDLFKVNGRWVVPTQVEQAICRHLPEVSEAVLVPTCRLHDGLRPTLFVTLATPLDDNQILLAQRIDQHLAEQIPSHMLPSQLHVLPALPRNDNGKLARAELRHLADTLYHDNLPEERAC
Assay: Inhibition of Pseudomonas aeruginosa PAO1 GFP-fused quorum sensing pqsA at 5 to 100 uM measured every 15 mins up to 12 hrs by GFP reporter gene assay
Method in brief: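 GFP reporter strains of P. aeruginosa PAO1 (lasB-, rhlA- or pqsA-promoter fused to unstable gfp(ASV)) grown overnight in LB at 37 °C, 200 rpm, 18 h, then diluted 1:100. Culture mixed 1:1 with compound diluted in LB from 10 mM DMSO stock (0.1% DMSO final). Fluorescence (ex 485/em 528 nm) read every 15 min at 37 °C for ≥12 h.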

Compound: O=C(C=Cc1ccccc1)Nc1ccc(CC2=CC(=O)O/C2=C/Br)cc1
- inhibition: inactive
